Measurements taken from article PMC8286641 (European Journal of Drug Metabolism and Pharmacokinetics, 2021).

Experiments:
[1] = target: T1, ENT1 (Homo sapiens, UniProt Q99808); assay: Inhibition of ENT1-mediated [3H]-uridine uptake in HAP1 ENT2-KO cells; assay type: cell-based; details: 10 µM TKI; for % inhibition of ENT1 activity (mean ± SD): HAP1-ENT2 KO cells, [3H]-uridine uptake 5 min at 37 °C; for ENT1 inhibitor class / Effect on ENT1 activity (in words): HAP1 ENT2-KO cells
T1 sequence (Q99808 1-456): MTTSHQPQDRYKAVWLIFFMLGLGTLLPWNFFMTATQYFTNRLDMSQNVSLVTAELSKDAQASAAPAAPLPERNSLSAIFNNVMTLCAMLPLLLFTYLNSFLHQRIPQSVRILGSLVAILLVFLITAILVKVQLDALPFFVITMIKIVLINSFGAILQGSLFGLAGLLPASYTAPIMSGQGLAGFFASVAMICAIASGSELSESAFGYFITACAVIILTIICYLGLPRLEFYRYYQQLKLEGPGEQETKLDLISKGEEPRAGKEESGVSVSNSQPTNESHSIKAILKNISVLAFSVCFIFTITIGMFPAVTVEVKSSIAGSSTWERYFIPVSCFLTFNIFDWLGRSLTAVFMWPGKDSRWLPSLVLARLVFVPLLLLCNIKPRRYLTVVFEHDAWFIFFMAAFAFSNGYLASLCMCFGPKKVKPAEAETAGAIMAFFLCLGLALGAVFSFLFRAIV

[2] = Maximum plasma concentration of TKIs; assay type: in vivo; details: from Cmax and fu
[3] = target: T1, ENT1; assay: Prediction of in vivo ENT1 inhibition; details: predicted if Imax,u/IC50 ≥ 0.1
How it was run: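 Unbound peak plasma level (Imax,u) was obtained from literature Cmax and unbound fraction and divided by in vitro ENT1 IC50. Inhibition was predicted when the ratio was ≥ 0.1, following FDA drug-interaction guidance.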

[4] = plasma; ref 43-47 (Reference column, one per TKI); cited from earlier work
[5] = system: ENT1/ENT2; assay: Lorlatinib accumulation assay in HAP1 wild-type, ENT1-KO and ENT2-KO cells; assay type: cell-based, human; details: 10 µM lorlatinib, ENT1-KO, ENT2-KO cells
How it was run: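 HAP1 wild-type, ENT1-KO and ENT2-KO cells were grown in Iscove's modified Dulbecco's medium with 10% fetal calf serum and penicillin/streptomycin. Cells were exposed to 10 µM test compound for 5 min at 37 °C, without or with 0.1 µM (ENT1) or 100 µM (ENT1/ENT2) NBMPR. They were then washed twice in ice-cold PBS and lysed in distilled water. Lysates underwent acetonitrile extraction, and compound was quantified by LC–MS/MS (C18 column, ESI+).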

[6] = target: T2, ENT2 (Homo sapiens, UniProt Q14542); assay: Prediction of in vivo ENT2 inhibition; details: Imax,u/IC50 greater than 0.1
T2 sequence (Q14542 1-456): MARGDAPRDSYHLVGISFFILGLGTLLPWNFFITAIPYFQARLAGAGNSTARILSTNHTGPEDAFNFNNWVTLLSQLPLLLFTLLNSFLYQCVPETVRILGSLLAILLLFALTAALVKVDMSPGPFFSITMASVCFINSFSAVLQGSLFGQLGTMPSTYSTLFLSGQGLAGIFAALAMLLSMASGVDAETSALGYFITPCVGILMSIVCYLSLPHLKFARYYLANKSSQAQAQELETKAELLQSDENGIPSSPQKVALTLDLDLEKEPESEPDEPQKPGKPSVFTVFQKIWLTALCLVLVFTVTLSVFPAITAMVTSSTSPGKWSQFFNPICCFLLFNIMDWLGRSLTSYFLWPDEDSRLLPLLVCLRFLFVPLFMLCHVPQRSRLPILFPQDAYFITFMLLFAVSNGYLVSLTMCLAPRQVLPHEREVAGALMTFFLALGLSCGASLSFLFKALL
How it was run: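 Imax,u from literature Cmax and unbound fraction was divided by ENT2 IC50, using the FDA guidance threshold of 0.1. […] Uptake was counted by scintillation, normalised to protein, and fitted to a four-parameter logistic curve; three independent assays.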

SMILES | % inhibition of ENT1 activity (mean ± SD) [1] [%] | ENT1 inhibitor class [1] | further results
CCN1CCN(Cc2ccc(Nc3ncc(F)c(-c4cc(F)c5nc(C)n(C(C)C)c5c4)n3)nc2)CC1 [Abemaciclib, abemaciclib] | 25.0 ± 7.9 | weak (decreased ENT1 activity by less than 35% and can thus be considered as weak ENT1 inhibitors) | –
CC#CC(=O)N1CCC[C@H]1c1nc(-c2ccc(C(=O)Nc3ccccn3)cc2)c2c(N)nccn12 [Acalabrutinib, acalabrutinib] | 42.6 ± 10.4 | moderate (inhibit ENT1 activity by more than 35% but less than 60%) | –
CN(C)C/C=C/C(=O)Nc1cc2c(Nc3ccc(F)c(Cl)c3)ncnc2cc1O[C@H]1CCOC1 [Afatinib, afatinib] | 54.5 ± 2.4 | moderate (inhibit ENT1 activity by more than 35% but less than 60%) | –
CCc1cc2c(cc1N1CCC(N3CCOCC3)CC1)C(C)(C)c1[nH]c3cc(C#N)ccc3c1C2=O [Alectinib, alectinib] | 54.0 ± 4.9 | moderate (inhibit ENT1 activity by more than 35% but less than 60%) | –
COc1cc(N2CCC(N3CCN(C)CC3)CC2)ccc1Nc1ncc(Cl)c(Nc2ccccc2P(C)(C)=O)n1 [Brigatinib, brigatinib] | 52.5 ± 11.1 | moderate (inhibit ENT1 activity by more than 35% but less than 60%) | –
COc1cc2nccc(Oc3ccc(NC(=O)C4(C(=O)Nc5ccc(F)cc5)CC4)cc3)c2cc1OC [Cabozantinib, cabozantinib] | 48.8 ± 2.5 | moderate (inhibit ENT1 activity by more than 35% but less than 60%) | –
Cc1cc(Nc2ncc(Cl)c(Nc3ccccc3S(=O)(=O)C(C)C)n2)c(OC(C)C)cc1C1CCNCC1 [Ceritinib, ceritinib] | 26.3 ± 1.7 | weak (decreased ENT1 activity by less than 35% and can thus be considered as weak ENT1 inhibitors) | Effect on ENT1 activity (in words) [1]: only modestly decrease ENT1 activity
C[C@@H](Oc1cc(-c2cnn(C3CCNCC3)c2)cnc1N)c1c(Cl)ccc(F)c1Cl [Crizotinib, crizotinib] | 34.7 ± 2.7 | weak (decreased ENT1 activity by less than 35% and can thus be considered as weak ENT1 inhibitors) | Effect on ENT1 activity (in words) [1]: only modestly decrease ENT1 activity
COc1cc2ncnc(Nc3ccc(F)c(Cl)c3)c2cc1NC(=O)/C=C/CN1CCCCC1 [Dacomitinib, dacomitinib] | 43.9 ± 2.3 | moderate (inhibit ENT1 activity by more than 35% but less than 60%) | –
CN1CCN(c2ccc(C(=O)Nc3n[nH]c4ccc(Cc5cc(F)cc(F)c5)cc34)c(NC3CCOCC3)c2)CC1 [Entrectinib, entrectinib] | 22.9 ± 5.2 | – | –
C=CC(=O)N1CCC[C@@H](n2nc(-c3ccc(Oc4ccccc4)cc3)c3c(N)ncnc32)C1 [Ibrutinib, ibrutinib] | 72.7 ± 1.1 | potent (inhibit ENT1 by more than 60%) | Imax,u (maximum unbound plasma concentration) [2]: 9.56 nM; Predicted in vivo inhibition [3]: No
N#CCC1(n2cc(-c3ncnc4[nH]ccc34)cn2)CN(C2CCN(C(=O)c3ccnc(C(F)(F)F)c3F)CC2)C1 [Itacitinib, itacitinib] | 21.9 ± 13.3 | weak (decreased ENT1 activity by less than 35% and can thus be considered as weak ENT1 inhibitors) | –
COc1cc2nccc(Oc3ccc(NC(=O)NC4CC4)c(Cl)c3)c2cc1C(N)=O [Lenvatinib, lenvatinib] | 63.1 ± 5.9 | potent (inhibit ENT1 by more than 60%) | fu (unbound fraction) [4]: 0.016; Predicted in vivo inhibition [3]: No
C[C@H]1Oc2cc(cnc2N)-c2c(nn(C)c2C#N)CN(C)C(=O)c2ccc(F)cc21 [Lorlatinib, (10R)-7-amino-12-fluoro-2,10,16-trimethyl-15-oxo-10,15,16,17-tetrahydro-2H-8,4-(metheno)pyrazolo[4,3-h][2,5,11]-benzoxadiazacyclotetradecine-3-carbonitrile] | 86.6 ± 6.4 | potent (inhibit ENT1 by more than 60%) | Imax,u (maximum unbound plasma concentration) [2]: 485 nM; Cellular accumulation of lorlatinib ([5]; 5 min at 37 °C, without or with 0.1 or 100 µM NBMPR): similarly accumulate in HAP1 wild-type, ENT1-KO, and ENT2-KO cells; Substrate for ENT1/ENT2 ([5]; ± NBMPR): not a substrate for either ENT1 or ENT2; Predicted in vivo inhibition (in words) [6]: should also be clinically relevant; Predicted in vivo inhibition [3]: Yes
CCOc1cc2ncc(C#N)c(Nc3ccc(OCc4ccccn4)c(Cl)c3)c2cc1NC(=O)/C=C/CN(C)C [Neratinib, neratinib] | 61.0 ± 8.5 | potent (inhibit ENT1 by more than 60%) | fu (unbound fraction) [4]: 0.01; Imax,u (maximum unbound plasma concentration) [2]: 1.46 nM; Predicted in vivo inhibition [3]: No
COC(=O)c1ccc2c(c1)NC(=O)/C2=C(\Nc1ccc(N(C)C(=O)CN2CCN(C)CC2)cc1)c1ccccc1 [Nintedanib, nintedanib] | 46.9 ± 9.6 | – | –
C=CC(=O)Nc1cc(Nc2nccc(-c3cn(C)c4ccccc34)n2)c(OC)cc1N(C)CCN(C)C [Osimertinib, osimertinib] | 32.3 ± 11.3 | weak (decreased ENT1 activity by less than 35% and can thus be considered as weak ENT1 inhibitors) | –
C1=C/COCc2cc(ccc2OCCN2CCCC2)Nc2nccc(n2)-c2cccc(c2)COC/1 [Pacritinib, 11-(2-pyrrolidin-1-yl-ethoxy)-14,19-dioxa-5,7,26-triaza-tetracyclo[19.3.1.1(2,6).1(8,12)]heptacosa-1(25),2(26),3,5,8,10,12(27),16,21,23-decaene] | 61.6 ± 8.1 | potent (inhibit ENT1 by more than 60%) | fu (unbound fraction) [4]: 0.011; Imax,u (maximum unbound plasma concentration) [2]: 247.5 nM; Predicted in vivo inhibition [3]: No
CNC(=O)c1cc(Oc2ccc(NC(=O)Nc3ccc(Cl)c(C(F)(F)F)c3)c(F)c2)ccn1 [Regorafenib, regorafenib] | 21.4 ± 2.7 | – | –
CN(C)C(=O)c1cc2cnc(Nc3ccc(N4CCNCC4)cn3)nc2n1C1CCCC1 [Ribociclib, ribociclib] | 17.8 ± 10.2 | – | Effect on ENT1 activity (in words) [1]: failed to significantly alter ENT1 activity
C[C@@H]1CCN(C(=O)CC#N)C[C@@H]1N(C)c1ncnc2[nH]ccc12 [Tofacitinib, tofacitinib] | 4.8 ± 8.3 | – | Effect on ENT1 activity (in words) [1]: failed to significantly alter ENT1 activity
CCCS(=O)(=O)Nc1ccc(F)c(C(=O)c2c[nH]c3ncc(-c4ccc(Cl)cc4)cc23)c1F [Vemurafenib, vemurafenib] | 27.3 ± 10.9 | weak (decreased ENT1 activity by less than 35% and can thus be considered as weak ENT1 inhibitors) | –
